The subject of one assay is Candida albicans. As to the kind of experiment: Antimicrobial activity against Candida albicans IFO1594 at 100 uM after 20 hrs. In kind it is functional, organism-based. The essentials:
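C. albicans is cultured in yeast nitrogen base with 2% glucose for 20 h at 30 °C, harvested, and suspended in saline at 1 × 10^5 cells/mL. The suspension is combined in wells with the same medium and sample in DMSO. After 20 h at 30 °C, absorbance at 650 nm gives growth.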

Assay [1] deals with Micrococcus luteus. As to the kind of experiment: Antimicrobial activity against Micrococcus luteus ATCC 9343 after 20 hrs. The format is functional. The note with it: ATCC 9343, 20 h. The essentials: (§1)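 Broth microdilution in Mueller Hinton broth. Test bacteria are pre-grown 20 h at 30 °C on a reciprocal shaker, pelleted, and resuspended in saline at 1 × 10^5 cells/mL. Each well holds medium, cell suspension (1:10 of the well volume) and sample in DMSO. Plates are incubated 20 h at 30 °C, then growth is read as absorbance at 650 nm.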

Another assay relates to Escherichia coli. Nature of the assay: Antimicrobial activity against Escherichia coli NIH-JC2 at 100 uM after 20 hrs. In kind it is functional, organism-based. The essentials: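 E. coli is grown in Mueller Hinton broth for 20 h at 30 °C with shaking, spun down, and brought to 1 × 10^5 cells/mL in saline. This suspension is mixed in wells with medium and DMSO sample solution. The plate is incubated 20 h at 37 °C and growth is read at 650 nm.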

Assay [2] concerns Bacillus subtilis. Nature of the assay: Antimicrobial activity against Bacillus subtilis PCI219 after 20 hrs. In kind it is functional. The note with it: PCI219, 20 h. A digest of the protocol: as §1
Assay [3] deals with Staphylococcus aureus. As to the kind of experiment: Antimicrobial activity against Staphylococcus aureus IFO12732 after 20 hrs. The format is functional. To be noted: IFO12732, 20 h. A digest of the protocol:
as §1

Assay [4] relates to Bacillus subtilis. As to the kind of experiment: Antimicrobial activity against Bacillus subtilis PCI219 at 100 uM after 20 hrs. In kind it is functional, organism-based. The essentials:
as §1

Assay [5] has as its system Staphylococcus aureus. As to the kind of experiment: Antimicrobial activity against Staphylococcus aureus IFO12732 at 100 uM after 20 hrs. The format is functional, organism-based. The essentials: as §1
Assay [6] relates to Micrococcus luteus. Nature of the assay: Antimicrobial activity against Micrococcus luteus ATCC 9343 at 100 uM after 20 hrs. The format is functional, organism-based. A digest of the protocol: as §1

Converted amounts (≈) assume the structure as drawn. The source made the active and inactive calls. No cut-off for these calls is given here.

The MIC is the lowest concentration found to suppress growth. Low values mean a more susceptible organism, high ones a less susceptible organism. Regarding `C[C@@H]1CCC(=O)C2=C3O[C@@]4(C)[C@H](C)C[C@@]3(OC2=O)[C@H](/C=C/C1=O)[C@H]4O`, the outcome with Candida albicans and with Escherichia coli was inactive. Further, the MIC with Micrococcus luteus [1], against Bacillus subtilis [2] and against Staphylococcus aureus [3] was 29 µg/mL (≈ 83.7 µM) each time.
On to `C[C@@H]1CCC(=O)C2=C3O[C@@]4(C)[C@H](C)C[C@@]3(OC2=O)[C@H](/C=C/[C@H]1O)[C@H]4O`, for which the result in the assay with Candida albicans, in the assay on Escherichia coli, in the assay on Bacillus subtilis [4], with Staphylococcus aureus [5] and in the assay on Micrococcus luteus [6] was inactive.
